In ChEMBL document CHEMBL3868627, “Radical scavenging and antibacterial activity of caffemides against gram positive, gram negative and clinical drug resistance bacteria” (Bioorg Med Chem Lett, 2016):

Key:
[1] = test system: Mycolicibacterium smegmatis; test: Bactericidal activity against Mycobacterium smegmatis MC2 155 ATCC 700084 at 50 ug/ml measured after 24 hrs by serial dilution method relative to control; format: functional
In short: (§1)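 Bacteria were exposed to test compound over a range of µg/ml concentrations. Viable bacteria were counted by colony forming unit (CFU) assay at set time points (6 h and 24 h for M. smegmatis and S. aureus strains), and untreated bacteria served as the control. Percentage of population killed was calculated relative to the untreated control. Values are means ± S.D of three independent trials.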

Staphylococcus aureus [2] = test: Antibacterial activity against Staphylococcus aureus ATCC 25923 measured after 24 hrs by serial dilution method; format: functional
Staphylococcus aureus [3] = test: Antibacterial activity against methicillin-resistant Staphylococcus aureus ATCC 43300 assessed as colony forming units at 50 ug/ml measured after 6 hrs by serial dilution method (reference value: 64.33 +/- 3.51 10^6CFU); format: functional; in short: as §1
Staphylococcus aureus [4] = test: Antibacterial activity against Staphylococcus aureus ATCC 25923 assessed as colony forming units at 500 ug/ml measured after 24 hrs by serial dilution method (reference value: 77.66 +/- 5.13 10^6CFU); format: functional
Staphylococcus aureus [5] = test: Antibacterial activity against Staphylococcus aureus ATCC 25923 assessed as colony forming units at 10 ug/ml measured after 6 hrs by serial dilution method (reference value: 65.66 +/- 3.51 10^6CFU); format: functional
Staphylococcus aureus [6] = test: Antibacterial activity against Staphylococcus aureus ATCC 25923 assessed as colony forming units at 1 ug/ml measured after 24 hrs by serial dilution method (reference value: 77.66 +/- 5.13 10^6CFU); format: functional
[7] = test system: Mycolicibacterium smegmatis; test: Antibacterial activity against Mycobacterium smegmatis MC2 155 ATCC 700084 assessed as colony forming units at 100 ug/ml measured after 6 hrs by serial dilution method (reference value: 70 +/- 1.73 10^3CFU); format: functional; in short: as §1
Staphylococcus aureus [8] = test: Bactericidal activity against methicillin-resistant Staphylococcus aureus ATCC 43300 at 50 ug/ml measured after 6 hrs by serial dilution method relative to control; format: functional; in short: as §1
[9] = test system: Mycolicibacterium smegmatis; test: Antibacterial activity against Mycobacterium smegmatis MC2 155 ATCC 700084 assessed as colony forming units at 500 ug/ml measured after 6 hrs by serial dilution method (reference value: 70 +/- 1.73 10^3CFU); format: functional; in short: as §1
Staphylococcus aureus [10] = test: Antibacterial activity against Staphylococcus aureus ATCC 25923 assessed as colony forming units at 200 ug/ml measured after 24 hrs by serial dilution method (reference value: 77.66 +/- 5.13 10^6CFU); format: functional
[11] = test system: Mycolicibacterium smegmatis; test: Antibacterial activity against Mycobacterium smegmatis MC2 155 ATCC 700084 assessed as colony forming units at 100 ug/ml measured after 24 hrs by serial dilution method (reference value: 84 +/- 4.35 10^3CFU); format: functional; in short: as §1
Staphylococcus aureus [12] = test: Antibacterial activity against Staphylococcus aureus ATCC 25923 assessed as colony forming units at 10 ug/ml measured after 24 hrs by serial dilution method (reference value: 77.66 +/- 5.13 10^6CFU); format: functional
Pseudomonas aeruginosa [13] = test: Antibacterial activity against Pseudomonas aeruginosa PAO1 ATCC 15692 assessed as colony forming units at 500 ug/ml measured after 3 hr by serial dilution method (reference value: 141.66 +/- 7.5 10^8CFU); format: functional
[14] = test system: Mycolicibacterium smegmatis; test: Antibacterial activity against Mycobacterium smegmatis MC2 155 ATCC 700084 assessed as colony forming units at 200 ug/ml measured after 24 hrs by serial dilution method (reference value: 84 +/- 4.35 10^3CFU); format: functional; in short: as §1
Staphylococcus aureus [15] = test: Antibacterial activity against methicillin-resistant Staphylococcus aureus ATCC 43300 assessed as colony forming units at 1 ug/ml measured after 24 hrs by serial dilution method (reference value: 74 +/- 2 10^6CFU); format: functional; in short: as §1
Staphylococcus aureus [16] = test: Bactericidal activity against methicillin-resistant Staphylococcus aureus ATCC 43300 at >100 ug/ml measured after 6 and 24 hrs by serial dilution method relative to control; format: functional; in short: as §1
Pseudomonas aeruginosa [17] = test: Antibacterial activity against Pseudomonas aeruginosa PAO1 ATCC 15692 assessed as colony forming units at 300 ug/ml measured after 1 hr by serial dilution method (reference value: 85.33 +/- 4.04 10^8CFU); format: functional
[18] = test system: Mycolicibacterium smegmatis; test: Antibacterial activity against Mycobacterium smegmatis MC2 155 ATCC 700084 assessed as colony forming units at 50 ug/ml measured after 24 hrs by serial dilution method (reference value: 84 +/- 4.35 10^3CFU); format: functional; in short: as §1
[19] = test system: Mycolicibacterium smegmatis; test: Antibacterial activity against Mycobacterium smegmatis MC2 155 ATCC 700084 assessed as colony forming units at 300 ug/ml measured after 24 hrs by serial dilution method (reference value: 84 +/- 4.35 10^3CFU); format: functional; in short: as §1
[20] = test system: Mycolicibacterium smegmatis; test: Antibacterial activity against Mycobacterium smegmatis MC2 155 ATCC 700084 assessed as colony forming units at 10 ug/ml measured after 6 hrs by serial dilution method (reference value: 70 +/- 1.73 10^3CFU); format: functional; in short: as §1
Pseudomonas aeruginosa [21] = test: Antibacterial activity against Pseudomonas aeruginosa PAO1 ATCC 15692 measured after 1 to 3 hrs by serial dilution method
[22] = test system: Mycolicibacterium smegmatis; test: Antibacterial activity against Mycobacterium smegmatis MC2 155 ATCC 700084 assessed as colony forming units at 10 ug/ml measured after 24 hrs by serial dilution method (reference value: 84 +/- 4.35 10^3CFU); format: functional; in short: as §1
Staphylococcus aureus [23] = test: Antibacterial activity against Staphylococcus aureus ATCC 25923 assessed as colony forming units at 300 ug/ml measured after 24 hrs by serial dilution method (reference value: 77.66 +/- 5.13 10^6CFU); format: functional
[24] = test system: Mycolicibacterium smegmatis; test: Antibacterial activity against Mycobacterium smegmatis MC2 155 ATCC 700084 assessed as colony forming units at 200 ug/ml measured after 6 hrs by serial dilution method (reference value: 70 +/- 1.73 10^3CFU); format: functional; in short: as §1
Pseudomonas aeruginosa [25] = test: Antibacterial activity against Pseudomonas aeruginosa PAO1 ATCC 15692 assessed as colony forming units at 100 ug/ml measured after 3 hr by serial dilution method (reference value: 141.66 +/- 7.5 10^8CFU); format: functional
Pseudomonas aeruginosa [26] = test: Antibacterial activity against Pseudomonas aeruginosa PAO1 ATCC 15692 assessed as colony forming units at 500 ug/ml measured after 1 hr by serial dilution method (reference value: 85.33 +/- 4.04 10^8CFU); format: functional
Pseudomonas aeruginosa [27] = test: Antibacterial activity against Pseudomonas aeruginosa PAO1 ATCC 15692 assessed as colony forming units at 1 ug/ml measured after 1 hr by serial dilution method (reference value: 85.33 +/- 4.04 10^8CFU); format: functional
Staphylococcus aureus [28] = test: Bactericidal activity against Staphylococcus aureus ATCC 25923 at 50 ug/ml measured after 24 hrs by serial dilution method relative to control; format: functional
Staphylococcus aureus [29] = test: Antibacterial activity against methicillin-resistant Staphylococcus aureus ATCC 43300 assessed as colony forming units at 1 ug/ml measured after 6 hrs by serial dilution method (reference value: 64.33 +/- 3.51 10^6CFU); format: functional; in short: as §1

| Structure (SMILES) | Activity [1] [%] | Activity (Staphylococcus aureus [2]) | Activity (Staphylococcus aureus [3]) [×10⁶ CFU] | Activity (Staphylococcus aureus [4]) [×10⁶ CFU] | Activity (Staphylococcus aureus [5]) [×10⁶ CFU] | Activity (Staphylococcus aureus [6]) [×10⁶ CFU] | Activity [7] [×10³ CFU] | Activity (Staphylococcus aureus [8]) [%] | Activity [9] [×10³ CFU] | Activity (Staphylococcus aureus [10]) [×10⁶ CFU] | Activity [11] [×10³ CFU] | Activity (Staphylococcus aureus [12]) [×10⁶ CFU] | Activity (Pseudomonas aeruginosa [13]) [×10⁸ CFU] | Activity [14] [×10³ CFU] | Activity (Staphylococcus aureus [15]) [×10⁶ CFU] | Activity (Staphylococcus aureus [16]) [%] | Activity (Pseudomonas aeruginosa [17]) [×10⁸ CFU] | Activity [18] [×10³ CFU] | Activity [19] [×10³ CFU] | Activity [20] [×10³ CFU] | further results |
| --- | --- | --- | --- | --- | --- | --- | --- | --- | --- | --- | --- | --- | --- | --- | --- | --- | --- | --- | --- | --- | --- |
| Cc1ccc(O)c(NC(=O)/C=C/c2ccc(O)c(O)c2)c1 | 45.6 | Dose-dependent effect | 27.33 | 0 | 25.66 | 75.66 | 14.33 | 57.5 | 0 | 0 | 36.33 | 63 | 0 | 15 | 54.33 | 100 | 0 | 45.66 | 0 | 42.66 | Activity (Pseudomonas aeruginosa [21]): Dose-dependent effect; Activity [22]: 58 ×10³ CFU; Activity (Staphylococcus aureus [23]): 0 ×10⁶ CFU; Activity [24]: 6.33 ×10³ CFU; Activity (Pseudomonas aeruginosa [25]): 69.66 ×10⁸ CFU; Activity (Pseudomonas aeruginosa [26]): 0 ×10⁸ CFU; Activity (Pseudomonas aeruginosa [27]): 62 ×10⁸ CFU; Activity (Staphylococcus aureus [28]): 89.6%; Activity (Staphylococcus aureus [29]): 61 ×10⁶ CFU |
| O=C(/C=C/c1ccc(O)c(O)c1)Nc1ccccc1Nc1ccccc1 | 78.1 | Dose-dependent effect | 30.33 | 0 | 40 | 68.33 | 24.66 | 52.8 | 0 | 0 | 8 | 40 | 0 | 0 | 60 | 100 | 0 | 18.33 | 0 | 38.33 | Activity (Pseudomonas aeruginosa [21]): Dose-dependent effect; Activity [22]: 35.33 ×10³ CFU; Activity (Staphylococcus aureus [23]): 0 ×10⁶ CFU; Activity [24]: 15 ×10³ CFU; Activity (Pseudomonas aeruginosa [25]): 32.66 ×10⁸ CFU; Activity (Pseudomonas aeruginosa [26]): 0 ×10⁸ CFU; Activity (Pseudomonas aeruginosa [27]): 61 ×10⁸ CFU; Activity (Staphylococcus aureus [28]): 68.2%; Activity (Staphylococcus aureus [29]): 58 ×10⁶ CFU |
